# Bioassay records: PubChem BioAssay, several laboratories
# KCNQ1 pot – human KCNQ1 channel potentiation or activation | P51787 | CHO-K1 KCNQ1, thallium flux FluxOR fluorescence; active compounds read high | B-score at 10 µM | hit rate 0.35% among 310,000;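 active = fluorescence ratio B-score, a plate-corrected score, at least three library SD, with initial intensity B-score within 5 SD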
#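 assay system = CHO-K1 cells stably expressing KCNQ1 | medium = assay buffer, equal DMSO in all wells | timing = 37 °C overnight plating, 90-min dark dye load, 20-min compound pretreatment | measured by = kinetic FluxOR thallium fluorescence, 10-s 1-Hz baseline, 110-s post-stimulus read | measure = fluorescence change relative to baseline, converted to B score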
# KCNQ1 block – inhibitors of human KCNQ1 potassium channel; P51787; CHO-K1 KCNQ1, FluxOR thallium flux fluorescence; active compounds read high; B-score at 10 µM; hit rate 1.3% among 310,000; AID 2642;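 active = compounds whose thallium flux B-score, printed positive for inhibition, exceeds three library SD while starting fluorescence stays within three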;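 note: channel opened by potassium depolarization with thallium stimulus after 20 min compound exposure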
# Cl transport mod – KCC2 (human) Cl- transport modulation | Q9H2X9 | KCC2 cells, thallium flux FluoZin-2 fluorescence | B-score of Tl+ flux slope (higher = more flux/activation; lower = inhibition) at 10 µM | hit rate 2.2% among 190,000;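 active = thallium flux slope and its plate-corrected score both differing from the plate sample mean at a set confidence after two filtering rounds, in either direction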;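 note: slope of fluorescence scaled to starting intensity during 10 to 20 s after thallium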
# Target sequence (Q9H2X9 whole entry, looked up): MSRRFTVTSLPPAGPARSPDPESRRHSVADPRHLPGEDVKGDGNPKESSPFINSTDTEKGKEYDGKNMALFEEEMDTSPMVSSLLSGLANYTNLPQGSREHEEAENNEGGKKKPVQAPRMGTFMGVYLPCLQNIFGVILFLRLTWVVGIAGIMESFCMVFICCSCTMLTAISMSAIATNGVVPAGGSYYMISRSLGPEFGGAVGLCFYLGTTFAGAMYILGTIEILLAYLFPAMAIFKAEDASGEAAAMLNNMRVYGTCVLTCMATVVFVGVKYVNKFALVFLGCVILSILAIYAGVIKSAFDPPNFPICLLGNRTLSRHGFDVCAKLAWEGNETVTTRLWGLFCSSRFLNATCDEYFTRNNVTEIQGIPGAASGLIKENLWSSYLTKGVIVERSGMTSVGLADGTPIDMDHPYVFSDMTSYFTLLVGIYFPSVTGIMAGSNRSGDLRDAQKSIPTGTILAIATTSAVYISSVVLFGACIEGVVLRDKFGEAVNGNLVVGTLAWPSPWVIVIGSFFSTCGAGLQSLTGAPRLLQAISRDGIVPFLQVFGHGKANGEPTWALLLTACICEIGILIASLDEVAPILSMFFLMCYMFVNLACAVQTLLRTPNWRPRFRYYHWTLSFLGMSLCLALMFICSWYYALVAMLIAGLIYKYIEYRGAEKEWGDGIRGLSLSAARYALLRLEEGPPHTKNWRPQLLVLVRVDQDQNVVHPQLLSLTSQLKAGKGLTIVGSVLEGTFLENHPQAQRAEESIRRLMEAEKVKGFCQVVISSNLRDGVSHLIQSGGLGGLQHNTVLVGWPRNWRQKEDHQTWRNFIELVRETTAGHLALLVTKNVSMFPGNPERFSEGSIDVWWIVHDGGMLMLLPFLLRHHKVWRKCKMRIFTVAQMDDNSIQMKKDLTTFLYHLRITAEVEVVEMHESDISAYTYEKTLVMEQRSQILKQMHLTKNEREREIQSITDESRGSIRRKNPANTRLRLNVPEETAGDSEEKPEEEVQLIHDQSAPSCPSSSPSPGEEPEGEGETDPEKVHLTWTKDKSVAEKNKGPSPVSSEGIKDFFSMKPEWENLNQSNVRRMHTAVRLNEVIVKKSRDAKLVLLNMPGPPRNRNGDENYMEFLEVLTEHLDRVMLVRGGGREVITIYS
# KCNK3 block – human KCNK3 channel inhibition, primary screen | hit rate 0.84% among 340,000 | B-score at 10 µM | AID 602410 | CHO-KCNK3 thallium flux, FluxOR fluorescence; active compounds read low | O14649;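 active = B-score under library mean minus 4 SD, starting fluorescence ratio at most library mean plus 5 SD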;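 note: more negative B-score means stronger inhibition of thallium flux through KCNK3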
# KCNK9 block – blocks the human KCNK9 two-pore domain potassium channel; Q9NPC2; HEK293 KCNK9, FluxOR thallium flux fluorescence; active compounds read low; hit rate 1.2% among 310,000; AID 488922; B-score at 10 µM;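 active = ratio B-score over 3 SD below the library mean, with starting fluorescence within 5 SD of its mean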;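 note: negative B-score means less thallium flux so channel inhibition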
# hERG protect – shields human hERG channel from block by proarrhythmic agents | CHO-hERG, FluxOR thallium flux, dofetilide IC70 present | activation (rescue from dofetilide block), less the hit threshold, % at 10 µM | hit rate 0.51% among 310,000 | AID 1511;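 active = activation above the mean of controls blocked by dofetilide plus 5 SD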;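 note: thallium influx through hERG after potassium depolarization seen as dye fluorescence rise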
# KCC2 sec1 – confirmation of human KCC2 transport modulators. HEK293-KCC2, thallium flux, FluoZin2 fluorescence; active compounds read high. normalised thallium flux (F/F0 slope) at 10 µM. hit rate 15% among 3,700. shares compounds with Cl transport mod. AID 1713;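 active = thallium flux slope above the same plate's solvent-only control mean plus 3 SD; inconclusive = the two replicate wells disagree; inactive = no significant difference from solvent-only control wells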
# KCC2 bumet counter – thallium flux persisting under bumetanide in KCC2 cells, counter-screen secondary assay. HEK293-KCC2 + bumetanide/ouabain, thallium flux FluoZin2; active compounds read high. hit rate 49% among 3,700. AID 1714. shares compounds with Cl transport mod. normalized thallium flux at 10 µM;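 active = thallium entry rate above the same plate's blocked-transporter control wells by more than 3 SD; inconclusive = the two repeat wells disagree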;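 note: raw slope of fluorescence over initial fluorescence between 10 and 20 s after thallium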
# KCC2 sec2 – confirmation of human KCC2 transport modulators; shares compounds with Cl transport mod; HEK293-KCC2, thallium flux FluoZin2 fluorescence; actives lie on both sides; F/F0 rise rate, 10–20 s post-thallium; normalized thallium flux at 10 µM; hit rate 23% among 3,700; AID 1715;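 active = thallium flux slope more than 3 SD above or below the plate's solvent-only control mean, mostly below; inconclusive = the two repeat wells disagreed; inactive = no significant shift from solvent-only controls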;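 note: raw slope with 0.1% DMSO as baseline and bumetanide as block control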
# HEK293 Tl flux – counter-screen for KCC2 modulators: effect in parental HEK293 cells; hit rate 46% among 3,700; thallium flux FluoZin2, ouabain; baseline-ratio fluorescence slope, 10–20 s after thallium; thallium flux rate (normalised fluorescence) at 10 µM; AID 1716; shares compounds with Cl transport mod;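 active = thallium flux rate significantly above the same plate's solvent-only control wells, beyond their mean plus 3 SD; inconclusive = the two replicate wells gave conflicting results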
# KCC2 retest ouab – modulates human KCC2 on retest with ouabain | shares compounds with Cl transport mod | AID 1717 | raw Tl+ flux slope (below DMSO = inhibition, above = activation) at 10 µM | HEK293-KCC2, thallium flux FluoZin2 fluorescence; bidirectional: low = inhibitor, high = activator | hit rate 48% among 3,700;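 active = thallium flux slope beyond 3 SD from same-plate DMSO control mean in most replicates, usually higher, sometimes lower; inconclusive = repeat tests gave conflicting results; inactive = no significant difference from controls in most replicates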;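 note: slope of initial-normalized fluorescence between seconds 10 and 20 after thallium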
# HEK293 Tl flux2 – parental HEK flux effect, counter-screen 2. shares compounds with Cl transport mod. HEK293 parental, thallium flux FluoZin-2 fluorescence slope. thallium flux slope at 10 µM. hit rate 33% among 3,700. AID 1718;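 active = thallium flux slope above the same plate's solvent-control mean plus 3 SD in both duplicate wells; inconclusive = duplicate wells that disagreed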;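 note: run without ouabain in cells lacking the KCC2 cotransporter; slope of fluorescence scaled to its starting value between 10 and 20 s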
# An asterisk follows results filed as active; i = inactive; ? = inconclusive; / = no result shown. A selection: hits, their analogues and other compounds. The true share with any hit is near 4.1%.
SMILES,KCNQ1 pot,KCNQ1 block,Cl transport mod,KCNK3 block,KCNK9 block,hERG protect,KCC2 sec1,KCC2 bumet counter,KCC2 sec2,HEK293 Tl flux,KCC2 retest ouab,HEK293 Tl flux2
CC1Cc2ccccc2N1Cc1nc2scc(-c3cccs3)c2c(=O)[nH]1 (stereo not given),i,i,3.9*,i,i,-7,0.0079,0.0094*,0.029,0.0072,0.021,0.0093
COC(=O)c1sc(N)c(C(=O)OC)c1COC(=O)CCNS(=O)(=O)c1ccc(C)cc1,i,i,-0.18,i,i,-4,/,/,/,/,/,/
CCN(CC)CCN(C(=O)c1cc2ccccc2cc1OC)c1nc2ccc(F)cc2s1,i,i,/,i,i,-17,/,/,/,/,/,/
COC(=O)c1ccc(NC(=O)COC(=O)c2cccc3c(=O)c(C)c(-c4ccccc4)oc23)cc1,i,i,-2.1,i,i,-5,/,/,/,/,/,/
COc1ccc(-c2oc3ccccc3c(=O)c2OC(C)=O)cc1,41*,i,55*,i,i,4,0.022*,0.09*,0.041,?,0.071*,?
Nn1c(SCC(=O)NC2CCS(=O)(=O)C2)nnc1-c1cccs1 (stereo not given),i,i,0.54,i,i,-4,/,/,/,/,/,/
COc1cccc(NC(=O)CN(C)C(=O)CCNS(=O)(=O)c2ccc(C)cc2)c1,/,/,/,i,/,/,/,/,/,/,/,/
NNC(=O)c1ccc2ccccc2n1,/,/,26*,i,/,/,0.0072,0.056*,0.042*,0.038*,0.047*,0.023*
O=C(NCc1ccco1)c1cnn2c(C(F)F)cc(-c3ccccc3)nc12,i,i,/,i,i,-6,/,/,/,/,/,/
CCN1CCN(C(c2ccccc2)c2nnnn2Cc2ccccc2)CC1 (stereo not given),i,i,-4.9*,i,i,0,0.014,0.0052,0.03,0.0073,0.016,0.0091
Cc1ccnc(NC(=O)CNC(=O)c2cccs2)c1,i,i,/,i,i,-14,/,/,/,/,/,/
CCN(CC)c1ccc(S(=O)(=O)N2CCOCC2)cc1NC(=O)CNCc1ccccc1,i,i,-5.6*,i,i,-10,0.0068,0.005,0.029,0.0062,?,0.0093
Oc1ccc(-c2csc(NCc3ccco3)n2)cc1,i,i,/,i,i,-5,0.0086,0.0046,0.032,0.0056*,0.016*,0.0087
O=C(OCCOCCN=C1NS(=O)(=O)c2ccccc21)c1ccccc1Br,i,i,/,i,i,-6,/,/,/,/,/,/
CCCCc1nc2sc3c(SCC(=O)NCc4ccco4)ncnc3c2c2c1CCC2,i,i,-1.4,i,i,-4,/,/,/,/,/,/
CCN(CC)S(=O)(=O)c1cc(NC(=O)CNc2cccc(S(=O)(=O)N3CCOCC3)c2)ccc1C,i,i,/,i,i,-22,/,/,/,/,/,/
O=C(Nc1ccc(Nc2ccccc2)cc1)c1ccccc1F,i,i,/,i,i,-3,/,/,/,/,/,/
Cc1sc2ncnc(SCC(=O)Nc3nc(-c4ccc(F)c(F)c4)cs3)c2c1C,i,i,45*,i,i,-3,0.026*,0.078*,0.046*,0.04*,0.072*,0.022*
Cc1c(Cl)cccc1NC(=S)C(=C([O-])c1ccc(Cl)s1)[n+]1ccccc1,/,/,/,i,/,/,/,/,/,/,/,/
Cc1cccc(NC(=S)NNC(=S)NC2CCCCC2)c1C,i,i,4*,i,i,-8,0.0089,0.012*,0.03,0.0094*,?,0.011
CCCc1ccc2oc(C(=O)N3CCN(c4cnccn4)CC3)c(C)c2c1,i,i,/,i,i,-9,/,/,/,/,/,/
O=C(NC(=S)Nc1cccc2ncccc12)c1ccccc1,i,i,4.5*,i,i,-5,0.0059,0.01*,0.03,0.011*,0.021,?
CC(C)(C)c1ccc(CNc2ccc([N+](=O)[O-])cn2)cc1,i,i,0.62,i,i,-6,/,/,/,/,/,/
NS(=O)(=O)c1ccc(NC(=O)CSc2nc3c(cnn3-c3ccccn3)c(=O)[nH]2)cc1,/,/,/,i,/,/,/,/,/,/,/,/
CC1(C)CC(=O)C=C(Nc2ccc(Cl)cc2)C1,i,i,/,i,i,-2,/,/,/,/,/,/
SMILES,KCNQ1 pot,KCNQ1 block,Cl transport mod,KCNK3 block,KCNK9 block,hERG protect,KCC2 sec1,KCC2 bumet counter,KCC2 sec2,HEK293 Tl flux,KCC2 retest ouab,HEK293 Tl flux2
CCOC(=O)Cc1csc(NC(=S)NC(=O)CC(C)C)n1,i,i,8.8*,i,i,-10,?,0.04*,0.03,0.014*,0.036*,0.011*
N#Cc1nc(-c2ccco2)oc1N1CCC(Cc2ccccc2)CC1,i,i,/,i,i,-10,0.0067,0.0048,0.025*,0.007,?,0.011
CC(/C=C/c1ccccc1)=N\NC(=O)c1ccc(Br)cc1,i,i,8.2*,i,i,-2,0.022*,0.028*,0.033,0.016*,0.02,0.018*
Clc1ccc(C(c2nnnn2C2CCCC2)N2CCN(c3nc4ccccc4s3)CC2)cc1 (stereo not given),i,i,-0.96,i,i,1,/,/,/,/,/,/
CCOC(=O)Cc1csc(NC(=S)NC(=O)c2cccc([N+](=O)[O-])c2)n1,i,i,9.6*,i,i,-6,0.014*,0.034*,0.036,0.014*,0.034*,0.011
COc1ccc(S(=O)(=O)N2CCCCC2)cc1NC(=O)CSc1ncnc2ccccc12,i,i,-3.3*,i,i,-8,0.0081,0.0054,0.032,?,0.015*,0.011
O=C(c1cccc(NS(=O)(=O)c2ccc(Br)cc2)c1)N1CCN(c2ccccc2O)CC1,/,/,/,i,/,/,/,/,/,/,/,/
CCc1cc(-c2n[nH]c(=S)n2Cc2ccccc2)cs1,i,i,15*,i,i,-6,0.0067,0.02*,0.03,0.016*,?,0.011*
Cc1oc2c(cc(NS(=O)(=O)c3ccc(F)cc3)c3ccccc32)c1C(=O)O,i,i,/,i,i,-4,/,/,/,/,/,/
